In PubChem BioAssay:
The source made the active and inactive calls.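 The calls were made as follows, unless noted: active = inhibition above 20% together with a positive visual image hit; inconclusive = visual image hit but inhibition not above 20%; inactive = no visual image hit.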

Legend:
[1] = inhibitors of TNFa-induced NFkB p65 translocation, primary screen, imaging, HUVEC, MLSMR starter and 10KST1 sets (AID 438); details: HUVEC TNFa-induced p65 nuclear translocation; cell count: measured here: nuclei count (cytotoxicity indicator), at 2.08 µM; inhibition: at 2 µM, stronger effect = higher value, 0% TNFa-plus-vehicle, 100% no-TNFa wells;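 also: compound added about 3h40 before a 20 min TNFalpha stimulation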;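 as to inhibition: signal is the nuclear over cytoplasmic p65 intensity ratio per well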
[2] = endothelial E-selectin expression blockers – imaging, HUVEC, immunofluorescence, MLSMR starter and 10KST1 sets, primary screen (AID 487;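 active = visually confirmed hit in the image check and inhibition above 20%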;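 as to inhibition: signal is fraction of cell area covered by stained E-selectin grains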;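 as to nuclei count: 100% = median nuclei count of all wells on the same plate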); details: HUVEC TNFalpha-induced E-selectin immunofluorescence imaging, at 2 µM; inhibition: stronger effect = higher value; nuclei count: measured here: cell number, toxicity
[3] = Primary imaging screen for DUSP6 inhibitors that restore phospho-Erk in transfected HeLa cells, chemical complementation (AID 609;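 active = compounds giving at least 50% inhibition in the cell-based MKP-3 phosphatase rescue imaging test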;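 as to inhibition: phospho-Erk level distribution per well compared with pooled transfected vehicle control wells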); details: HeLa MKP-3 transfected, phospho-Erk imaging KS statistic, at 10 µM, cells stimulated with TPA for 15 min
[4] = molecular target: Dual specificity protein phosphatase 6 (Homo sapiens) (UniProt Q16828); experiment: as above; details: HeLa MKP-3 transfected, phospho-Erk imaging KS statistic; at 10 µM; stronger effect = higher value; cells stimulated with TPA for 15 min
[5] = molecular target: Voltage-gated potassium channel subunit beta-2 (Rattus norvegicus) (UniProt P62483); experiment: inhibitors of rat Kvbeta2 reductase activity – biochemical, NADPH fluorescence, primary screen (AID 622;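 active = fluorescence slope higher than the sample average by over 3 SD, cut at about -0.22 in these data, passing the limit was not always enough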;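 also: slope of raw intensity against log time taken from 70 to 1610 s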); details: recombinant KvBeta, 4-cyanobenzaldehyde reduction, at 10 µM, stronger effect = higher value
[6] = molecular target: Voltage-gated potassium channel subunit beta-2 (Rattus norvegicus) (UniProt P62483); experiment: enhancers of rat Kvbeta2 NADPH turnover – biochemical, NADPH fluorescence, primary screen (AID 623;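 active = NADPH fluorescence slope more negative than the mean of all samples by about 3 SD, 99.7% confidence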;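 also: fluorescence intensity change per second fitted from 20 to 320 s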); details: Recombinant KvBeta, NADPH fluorescence decrease slope, 10 min; at 10 µM; stronger effect = lower value
[7] = molecular target: Alpha-2C adrenergic receptor (Homo sapiens) (UniProt P18825); experiment: compounds altering alpha2C-coupled GIRK flux – cell-based, HEK293 alpha2C/GIRK1/2, thallium flux, primary screen (AID 624;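 active = fluorescence slope after compound addition differing from the mean of all screened samples at 99.7% confidence, in either direction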;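 also: slope of fluorescence ratio to pre-addition baseline per second over 15 to 24 s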); details: thallium flux BTC fluorescence, at 10 µM, actives lie on both sides
[8] = inhibitors of larval lipid processing in zebrafish, primary screen, whole organism, PED6 fluorescence, gall bladder and intestine (AID 686;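 active = a full or partial loss of lipid-probe fluorescence in the fish gall bladder, intestine or both, judged by eye; inactive = no fluorescence loss, or compound toxic to the fish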;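 also: larvae 5 to 7 days old with five fish per well; signal comes from phospholipase A2 cleavage of quenched PED6 carried via bile; overnight exposure to compound and PED6 before scoring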); details: Zebrafish larvae PED6 lipid processing, fluorescence scoring; screened at 20 µM (by protocol)
How it was run: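 System: live zebrafish larvae aged 5-7 days, whole organism; measure: graded gall bladder and intestinal fluorescence inhibition per well; incubation: overnight exposure; reagent: ingested quenched lipid PED6 at 100 nM; signal: By-eye fluorescence microscopy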

[9] = loss of swimming-algae plug formation – whole organism, Chlamydomonas reinhardtii, WT vs cilia-less mutant, absorbance, 96-well, primary screen (AID 463189;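 active = inhibition at or above 50% relative to wild type and mutant plate controls; inactive = inhibition below 50%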;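 also: 0% = wild type cc124 cells in DMSO and 100% = ciliumless bld1 mutant cells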); details: Chlamydomonas reinhardtii gravitaxis, OD600 absorbance, 2 days; at 10 µM; stronger effect = higher value
[10] = measured here: cell density z-score
[11] = measured here: nuclear c-Myc green intensity z-score
[12] = measured here: nuclear pErk red intensity z-score, stronger effect = higher value

Chain of Alpha-2C adrenergic receptor (Homo sapiens) (P18825 whole entry, looked up): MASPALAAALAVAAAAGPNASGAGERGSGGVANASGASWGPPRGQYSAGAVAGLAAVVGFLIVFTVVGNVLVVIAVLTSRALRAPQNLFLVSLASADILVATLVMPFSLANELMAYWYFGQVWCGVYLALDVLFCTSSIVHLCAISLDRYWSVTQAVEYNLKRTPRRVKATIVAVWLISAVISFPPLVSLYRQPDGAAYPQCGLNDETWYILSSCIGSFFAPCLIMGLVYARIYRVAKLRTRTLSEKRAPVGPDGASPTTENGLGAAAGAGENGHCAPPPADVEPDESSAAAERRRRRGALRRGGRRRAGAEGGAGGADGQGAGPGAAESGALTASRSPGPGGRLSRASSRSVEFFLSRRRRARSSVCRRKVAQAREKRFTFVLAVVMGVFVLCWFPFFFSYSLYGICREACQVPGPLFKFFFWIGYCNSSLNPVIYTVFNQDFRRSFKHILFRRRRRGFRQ
Chain of Voltage-gated potassium channel subunit beta-2 (Rattus norvegicus) (P62483 whole entry, looked up): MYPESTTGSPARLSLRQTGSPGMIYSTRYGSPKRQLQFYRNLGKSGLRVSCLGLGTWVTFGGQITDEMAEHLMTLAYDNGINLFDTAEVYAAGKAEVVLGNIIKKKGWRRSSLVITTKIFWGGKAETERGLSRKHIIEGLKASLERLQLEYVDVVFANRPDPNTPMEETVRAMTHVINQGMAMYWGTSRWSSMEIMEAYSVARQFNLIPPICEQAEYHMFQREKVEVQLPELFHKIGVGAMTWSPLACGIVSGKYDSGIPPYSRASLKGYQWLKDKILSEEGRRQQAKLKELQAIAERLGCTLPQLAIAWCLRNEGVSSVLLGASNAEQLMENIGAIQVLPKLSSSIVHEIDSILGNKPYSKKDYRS
Chain of Dual specificity protein phosphatase 6 (Homo sapiens) (Q16828 whole entry, looked up): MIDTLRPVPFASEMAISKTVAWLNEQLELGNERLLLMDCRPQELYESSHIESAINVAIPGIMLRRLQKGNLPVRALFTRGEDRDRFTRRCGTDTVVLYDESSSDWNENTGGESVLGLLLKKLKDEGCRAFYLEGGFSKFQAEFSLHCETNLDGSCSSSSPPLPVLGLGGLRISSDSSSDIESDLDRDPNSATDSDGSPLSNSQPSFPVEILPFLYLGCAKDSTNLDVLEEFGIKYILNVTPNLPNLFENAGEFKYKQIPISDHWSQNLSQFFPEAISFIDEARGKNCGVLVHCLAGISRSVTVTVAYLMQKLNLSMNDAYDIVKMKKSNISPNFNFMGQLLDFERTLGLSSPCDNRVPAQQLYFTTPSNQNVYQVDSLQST

SMILES	cell count [1]	inhibition [1]	inhibition [2]	nuclei count [2] [%]	z-score [3, 10]	z-score [3, 11]	z-score [3, 12]	inhibition [4]	fluorescence slope [5]	NADPH fluorescence slope [6]	slope [7]	outcome [8]	inhibition [9]
CCOC(=O)C(CC(=O)O)N1CCCCC1 (stereo unspecified)	485	-6.2% (inactive)	-40.2% (inactive)	89.2	-1.03	1.55	-0.781	3.5% (inactive)	-0.367 (inactive)	4.4e-05 (inactive)	0.00418 (inactive)	inactive	-13.4% (inactive)
CCCCCCOC(=O)CCn1[nH]c(=O)c2ccccc2c1=O	547	-12.2% (inactive)	-119% (inactive)	136	0.183	-0.855	0.203	7.93% (inactive)	-0.492 (inactive)	-6.3e-05 (inactive)	0.0065 (inactive)	inactive	27.6% (inactive)
CC1CN(C2CCN(C(=O)c3ccccc3Cl)CC2)CC(C)O1 (stereo unspecified)	445	-0.2% (inactive)	-214% (inactive)	151	-0.321	-1.49	-0.453	-5.62% (inactive)	-0.348 (inactive)	-1.1e-05 (inactive)	0.00459 (inactive)	inactive	0.742% (inactive)
COc1ccc(/C(O)=C2/C(=O)C(=O)N(CCCN(C)C)C2c2cccc(Cl)c2)cc1OC (stereo unspecified)	382	-1.1% (inactive)	-135% (inactive)	155	-1.5	0.328	0.495	3.66% (inactive)	-0.393 (inactive)	-5.4e-05 (inactive)	0.00697 (inactive)	inactive	0.268% (inactive)
COc1ccc2[nH]c(C)c(C(=O)CN3CCN(C(=O)c4ccco4)CC3)c2c1	567	-7.1% (inactive)	-4.8% (inactive)	165	-1.11	-0.714	0.0705	-7.01% (inactive)	-0.311 (inactive)	-8.4e-06 (inactive)	0.00523 (inactive)	inactive	-1.6% (inactive)
Nc1nonc1-c1noc(-c2ccccc2)n1	480	-3.5% (inactive)	-26.8% (inactive)	122	0.154	1.08	-0.0551	13.2% (inactive)	-0.516 (inactive)	-3.2e-05 (inactive)	0.00533 (inactive)	inactive	33.2% (inactive)
CC(C)Cc1nc(N2CCCCC2)c(C#N)c2c1CCC2	513	-0.1% (inactive)	-91.7% (inactive)	135	-1.47	0.461	-0.497	1.6e-07% (inactive)	-0.506 (inactive)	-3.4e-06 (inactive)	0.006 (inactive)	inactive; toxic	-3.52% (inactive)
Cc1ccc(S(=O)(=O)c2cc3c(=O)n4ccccc4nc3n(C)c2=N)cc1	563	-16.4% (inactive)	-78% (inactive)	162	0.476	-0.181	0.227	-16.8% (inactive)	-0.453 (inactive)	-3.3e-05 (inactive)	0.00439 (inactive)	inactive	1.37% (inactive)
CCOC(=O)C1=C(C)N=C2SC(C)C(=O)N2C1c1ccc(OC(C)=O)c(OC)c1 (stereo unspecified)	364	-4% (inactive)	-11.8% (inactive)	184	0.885	-1.84	1.33	-4.59% (inactive)	-0.413 (inactive)	-0.000136 (inactive)	0.00549 (inactive)	inactive	21.6% (inactive)
Cc1nc(NCCN)c(C#N)c2c1COC(C)(C)C2	666	-1.2% (inactive)	-117% (inactive)	165	-0.432	-0.111	-0.818	1.75% (inactive)	-0.506 (inactive)	-1.4e-06 (inactive)	0.00551 (inactive)	inactive	1.63% (inactive)
CS(=O)(=O)CCC(C(=O)n1nnc2ccccc21)N1C(=O)c2ccccc2C1=O (stereo unspecified)	342	-6.4% (inactive)	-46.5% (inactive)	134	0.823	-0.696	-1.53	3.42% (inactive)	-0.419 (inactive)	-5.5e-05 (inactive)	0.00572 (inactive)	inactive	26% (inactive)
c1ccc2c(c1)NC(c1ccncc1)n1c-2nc2ccccc21 (stereo unspecified)	301	5% (inactive)	-118% (inactive)	108	-1.27	1.48	0.784	-2.91% (inactive)	-0.384 (inactive)	-5.4e-05 (inactive)	0.00501 (inactive)	inactive	-2.42% (inactive)
